Test results as given in ChEMBL document CHEMBL4261639, “Cell-Active Small Molecule Inhibitors of the DNA-Damage Repair Enzyme Poly(ADP-ribose) Glycohydrolase (PARG): Discovery and Optimization of Orally Bioavailable Quinazolinedione Sulfonamides” (J Med Chem, 2018).

Key:
[1] = biological target: T1, Poly(ADP-ribose) glycohydrolase (Homo sapiens, UniProt Q86W56); assay: Inhibition of human full length PARG using Bt-NAD ribosylated PARP1 substrate after 10 mins by TR-FRET assay
[2] = biological target: T1, Poly(ADP-ribose) glycohydrolase; assay: Inhibition of PARG in human HeLa cells assessed as induction of MMS-induced PAR chains preincubated for 1 hr followed by MMS addition and measured after 1 hr by Alexofluor 488-conjugated secondary antibody and Hoechst 33342 staining based assay; format: cell-based
Procedure, shortened: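 Acute (1 h) cell-based proof-of-mechanism assay measuring persistence of PAR chains, i.e. blockade of PARG-mediated PAR degradation, across a dose range. EC50 values are means of at least 4 independent measurements, with standard deviations.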

[3] = Clearance in human liver microsomes
[4] = Clearance in mouse liver microsomes

T1 sequence (Q86W56 whole entry): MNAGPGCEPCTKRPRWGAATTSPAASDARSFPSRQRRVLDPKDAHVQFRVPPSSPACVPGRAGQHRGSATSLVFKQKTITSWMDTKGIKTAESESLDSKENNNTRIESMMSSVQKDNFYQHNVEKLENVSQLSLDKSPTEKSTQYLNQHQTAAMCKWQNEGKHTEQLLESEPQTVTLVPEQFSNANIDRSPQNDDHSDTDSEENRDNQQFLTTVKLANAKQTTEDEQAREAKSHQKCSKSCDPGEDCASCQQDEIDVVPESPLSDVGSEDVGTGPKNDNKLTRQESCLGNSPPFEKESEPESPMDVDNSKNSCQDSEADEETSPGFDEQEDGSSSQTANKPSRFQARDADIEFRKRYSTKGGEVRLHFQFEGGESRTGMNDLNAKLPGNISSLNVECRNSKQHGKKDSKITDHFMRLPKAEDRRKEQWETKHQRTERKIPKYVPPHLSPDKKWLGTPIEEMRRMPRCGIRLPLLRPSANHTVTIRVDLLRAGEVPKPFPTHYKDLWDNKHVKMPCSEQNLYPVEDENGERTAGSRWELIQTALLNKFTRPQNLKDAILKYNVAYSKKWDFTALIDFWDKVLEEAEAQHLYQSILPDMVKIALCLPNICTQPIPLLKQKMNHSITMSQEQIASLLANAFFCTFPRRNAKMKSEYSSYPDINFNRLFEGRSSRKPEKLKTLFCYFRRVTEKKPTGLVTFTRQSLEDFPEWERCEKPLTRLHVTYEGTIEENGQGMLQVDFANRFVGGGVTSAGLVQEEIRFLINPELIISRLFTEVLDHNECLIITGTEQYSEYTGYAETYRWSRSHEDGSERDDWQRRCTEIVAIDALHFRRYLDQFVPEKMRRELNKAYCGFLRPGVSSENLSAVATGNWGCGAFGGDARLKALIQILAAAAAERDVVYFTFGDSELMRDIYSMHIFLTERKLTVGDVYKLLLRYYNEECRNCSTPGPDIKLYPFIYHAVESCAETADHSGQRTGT

SMILES	EC50 [1] [nM]	EC50 [2] [nM]	microsomal CLint [3] [µL/min/mg]	microsomal CLint [4] [µL/min/mg]
N#CC1(NS(=O)(=O)c2ccc3c(c2)C(=O)c2ccccc2C3=O)CC1	3300	19000		
CC1(NS(=O)(=O)c2ccc3c(c2)c(=O)n(CC#N)c(=O)n3CC2CC2)CC1	270	1100	17	36
Cn1nnnc1Cn1c(=O)c2cc(S(=O)(=O)NC3(C)CC3)ccc2n(C)c1=O	3000			
CCn1c(=O)c2cc(S(=O)(=O)NC3(C#N)CC3)ccc2n(CC)c1=O	1800	5600		
Cn1cc(Cn2c(=O)c3cc(S(=O)(=O)NC4(C)CC4)ccc3n(CC3CC3)c2=O)cn1	29	56	81	
Cc1nnc(Cn2c(=O)c3cc(S(=O)(=O)NC4(C)CC4)ccc3n(C)c2=O)o1	1800			
Cc1nnc(Cn2c(=O)c3cc(S(=O)(=O)NC4(C)CC4)ccc3n(C)c2=O)s1	470			
Cc1cc(Cn2c(=O)n(CC#N)c(=O)c3cc(S(=O)(=O)NC4(C)CC4)ccc32)n(C)n1	280	560	20	
CN(C)CCn1c(=O)n(C)c(=O)c2cc(S(=O)(=O)NC3(C)CC3)ccc21	2000	6400		
CCn1c(=O)n(Cc2cnn(C)c2)c(=O)c2cc(S(=O)(=O)NC3(C)CC3)ccc21			35	
CCn1c(=O)c2cc(S(=O)(=O)NC3(C)CC3)ccc2n(CC)c1=O	1500	1100		
Cc1nc(C)c(Cn2c(=O)n(Cc3cnn(C)c3)c(=O)c3cc(S(=O)(=O)NC4(C)CC4)ccc32)s1	6	20	97	
CCn1c(=O)n(Cc2cc(C)no2)c(=O)c2cc(S(=O)(=O)NC3(C)CC3)ccc21	330	120	26	
Cn1c(=O)c2cc(S(=O)(=O)NC3(C)CC3)ccc2n(CC2CCCCC2)c1=O	560	2700		
Cn1c(=O)n(Cc2cnn(CC#N)c2)c(=O)c2cc(S(=O)(=O)NC3(C)CC3)ccc21	370			
Cc1nc(C)c(Cn2c(=O)c3cc(S(=O)(=O)NC4(C)CC4)ccc3n(C)c2=O)s1	910			
CC1(NS(=O)(=O)c2ccc3c(c2)C(=O)c2ccccc2C3=O)CC1	6000	6600		

SMILES	EC50 [1] [nM]	EC50 [2] [nM]	microsomal CLint [3] [µL/min/mg]	microsomal CLint [4] [µL/min/mg]
Cc1cc(Cn2c(=O)c3cc(S(=O)(=O)NC4(C)CC4)ccc3n(CC3CC3)c2=O)on1	55	49	80	
O=C1c2ccccc2C(=O)c2cc(S(=O)(=O)NC3CC3)ccc21	13000	22000		
Cc1noc(C)c1Cn1c(=O)c2cc(S(=O)(=O)NC3(C)CC3)ccc2n(C)c1=O	620			
C#CCn1c(=O)n(CC#N)c(=O)c2cc(S(=O)(=O)NC3(C)CC3)ccc21	250	270	10	63
CCn1c(=O)n(Cc2nnc(C)s2)c(=O)c2cc(S(=O)(=O)NC3(C)CC3)ccc21	240	120	17	30
COCCn1c(=O)n(C)c(=O)c2cc(S(=O)(=O)NC3(C)CC3)ccc21	1100	6100		
C#CCn1c(=O)n(Cc2cnn(C)c2)c(=O)c2cc(S(=O)(=O)NC3(C)CC3)ccc21	52	130	42	
Cc1noc(Cn2c(=O)c3cc(S(=O)(=O)NC4(C)CC4)ccc3n(C)c2=O)n1	5000			
C#CCn1c(=O)n(Cc2cnc(C)s2)c(=O)c2cc(S(=O)(=O)NC3(C)CC3)ccc21	45	82	100	
Cc1nnsc1Cn1c(=O)c2cc(S(=O)(=O)NC3(C)CC3)ccc2n(C)c1=O	880			
Cc1ncc(Cn2c(=O)c3cc(S(=O)(=O)NC4(C)CC4)ccc3n(Cc3sc(C)nc3C)c2=O)s1	4.8	9.2	140	
Cn1c(=O)[nH]c2ccc(S(=O)(=O)NC3(C)CC3)cc2c1=O	4000	8100		
Cc1nonc1Cn1c(=O)c2cc(S(=O)(=O)NC3(C)CC3)ccc2n(C)c1=O	2100			
Cn1c(=O)c2cc(S(=O)(=O)NC3(C#N)CC3)ccc2n(C)c1=O	5000	14000		
Cc1cc(Cn2c(=O)n(Cc3nnc(C)s3)c(=O)c3cc(S(=O)(=O)NC4(C)CC4)ccc32)n(C)n1	64	270	15	35
C#CCn1c(=O)n(Cc2cc(C)no2)c(=O)c2cc(S(=O)(=O)NC3(C)CC3)ccc21	100	76	72	
Cc1cc(Cn2c(=O)c3cc(S(=O)(=O)NC4(C)CC4)ccc3n(Cc3cc(C)nn3C)c2=O)on1	38	120	37	

The next lines start with the values.

EC50 [1] [nM]	EC50 [2] [nM]	microsomal CLint [3] [µL/min/mg]	microsomal CLint [4] [µL/min/mg]	SMILES
13000				Cn1c(=O)n(Cc2nccs2)c(=O)c2cc(S(=O)(=O)NC3(C)CC3)ccc21
3300				Cn1cncc1Cn1c(=O)c2cc(S(=O)(=O)NC3(C)CC3)ccc2n(C)c1=O
2800	8900			Cn1c(=O)c2cc(S(=O)(=O)NC3(C)CC3)ccc2n(CC#N)c1=O
4000				Cn1c(=O)n(Cc2cnc[nH]2)c(=O)c2cc(S(=O)(=O)NC3(C)CC3)ccc21
450				CCn1cc(Cn2c(=O)c3cc(S(=O)(=O)NC4(C)CC4)ccc3n(C)c2=O)cn1
2700				Cn1c(=O)n(Cc2csnn2)c(=O)c2cc(S(=O)(=O)NC3(C)CC3)ccc21
3000				C#CCn1c(=O)c2cc(S(=O)(=O)NC3(C)CC3)ccc2n(C)c1=O
470				Cc1cc(Cn2c(=O)c3cc(S(=O)(=O)NC4(C)CC4)ccc3n(C)c2=O)on1
2300				Cn1c(=O)n(Cc2ccns2)c(=O)c2cc(S(=O)(=O)NC3(C)CC3)ccc21
3200				Cc1cc(Cn2c(=O)c3cc(S(=O)(=O)NC4(C)CC4)ccc3n(C)c2=O)[nH]n1
1200				Cn1c(=O)n(Cc2cncs2)c(=O)c2cc(S(=O)(=O)NC3(C)CC3)ccc21
3100				Cn1cnnc1Cn1c(=O)c2cc(S(=O)(=O)NC3(C)CC3)ccc2n(C)c1=O
20000				Cn1c(=O)n(Cc2ccsc2)c(=O)c2cc(S(=O)(=O)NC3(C)CC3)ccc21
1600				Cn1c(=O)n(CC(=O)c2ccccc2)c(=O)c2cc(S(=O)(=O)NC3(C)CC3)ccc21
7000				Cn1c(=O)n(CC2COC2)c(=O)c2cc(S(=O)(=O)NC3(C)CC3)ccc21
1300	3600			CCn1c(=O)n(C)c(=O)c2cc(S(=O)(=O)NC3(C)CC3)ccc21

EC50 [1] [nM]	EC50 [2] [nM]	microsomal CLint [3] [µL/min/mg]	microsomal CLint [4] [µL/min/mg]	SMILES
21000				Cn1c(=O)n(Cc2cocn2)c(=O)c2cc(S(=O)(=O)NC3(C)CC3)ccc21
710	250			C#CCn1c(=O)n(C)c(=O)c2cc(S(=O)(=O)NC3(C)CC3)ccc21
5200				Cc1cc(Cn2c(=O)c3cc(S(=O)(=O)NC4(C)CC4)ccc3n(C)c2=O)no1
380				Cn1c(=O)n(Cc2cn[nH]c2)c(=O)c2cc(S(=O)(=O)NC3(C)CC3)ccc21
1100				Cn1c(=O)n(CC#N)c(=O)c2cc(S(=O)(=O)NC3(C)CC3)ccc21
12000				Cc1nc(-c2ccccc2)c(Cn2c(=O)c3cc(S(=O)(=O)NC4(C)CC4)ccc3n(C)c2=O)s1
4100				Cn1nccc1Cn1c(=O)c2cc(S(=O)(=O)NC3(C)CC3)ccc2n(C)c1=O
6000				Cn1c(=O)n(Cc2ccoc2)c(=O)c2cc(S(=O)(=O)NC3(C)CC3)ccc21
10000				Cc1nc(Cn2c(=O)c3cc(S(=O)(=O)NC4(C)CC4)ccc3n(C)c2=O)cs1
480				Cn1c(=O)n(Cc2cnc(N)s2)c(=O)c2cc(S(=O)(=O)NC3(C)CC3)ccc21
480				Cc1ncc(Cn2c(=O)c3cc(S(=O)(=O)NC4(C)CC4)ccc3n(C)c2=O)s1
1300	2300			Cn1c(=O)c2cc(S(=O)(=O)NC3(C)CC3)ccc2n(Cc2ccccc2)c1=O
1700				Cn1c(=O)n(CC(=O)c2ccncc2)c(=O)c2cc(S(=O)(=O)NC3(C)CC3)ccc21
12000				Cn1ccc(Cn2c(=O)c3cc(S(=O)(=O)NC4(C)CC4)ccc3n(C)c2=O)n1
1200				Cn1c(=O)n(Cc2ccno2)c(=O)c2cc(S(=O)(=O)NC3(C)CC3)ccc21
770				Cc1oncc1Cn1c(=O)c2cc(S(=O)(=O)NC3(C)CC3)ccc2n(C)c1=O
